Data on ten compounds can be found in ChEMBL document CHEMBL1681788, “Effect of structural modification in the amine portion of substituted aminobutyl-benzamides as ligands for binding σ1 and σ2 receptors” (Bioorg Med Chem, 2011).

Data set [1] relates to sigma1/sigma2 receptors (Cavia porcellus). As to the kind of experiment: Selectivity ratio, ratio of Ki for guinea pig sigma1 receptor to Ki for guinea pig sigma2 receptor.
Data set [2] in a line: Displacement of [3H]ditolylguanidine from sigma2 receptor in guinea pig brain membrane. In kind it is cell membranes, Cavia porcellus. An outline of the steps:
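[3H]DTG competition binding with 500 nM (+)-PTZ present to mask σ1 sites, on fresh-frozen male English Hartley guinea pig brain membranes. Duplicate wells, four repeats. Compound stocks were 10^-3 M in acidified 1% EtOH/water.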

Data set [3] deals with Sigma non-opioid intracellular receptor 1 (Cavia porcellus, UniProt Q60492). As to the kind of experiment: Displacement of [3H]-(+)-pentazocine from Sigma1-receptor in guinea pig brain membrane. Type of data set: cell membranes. An outline of the steps: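 Competition binding with [3H](+)-PTZ as radioligand on membranes from fresh-frozen male English Hartley guinea pig brain. Duplicates, repeated four times. Test compounds came from 10^-3 M stocks in acidified 1% EtOH/water.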
Sequence of Sigma non-opioid intracellular receptor 1 (Q60492 whole entry): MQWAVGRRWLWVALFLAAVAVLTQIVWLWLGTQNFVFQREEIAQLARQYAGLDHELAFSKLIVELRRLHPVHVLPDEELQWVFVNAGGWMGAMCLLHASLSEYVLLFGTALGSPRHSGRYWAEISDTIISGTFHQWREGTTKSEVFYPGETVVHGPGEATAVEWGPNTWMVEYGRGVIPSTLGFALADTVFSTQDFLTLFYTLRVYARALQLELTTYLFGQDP
On the technique in general: Displacement assays read how much labelled ligand stays bound in the presence of the test substance.

Data set [4] in a line: Chemical stability of the compound assessed as compound remaining after 44 hrs by HPLC analysis. Type of data set: physicochemical. The settings on record: read-out: Activity. An outline of the steps: (§1)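 Compounds held at 10^-3 M in aqueous stock buffer of 1% EtOH with AcOH: 2.5% AcOH generally, 0.1% AcOH for the HCl and oxalate salts. Stored in stock buffer, then purity analysed by analytical HPLC at the stated time point (16 h, 44 h or 25 days).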

A short description of data set [5]: Chemical stability of the compound assessed as compound remaining after 16 hrs by HPLC analysis. In kind it is physicochemical. The settings on record: read-out: Activity. Summed up: as §1
Data set [6] is described as follows: Chemical stability of the compound assessed as decomposition after 25 days by HPLC analysis. The settings on record: 600 h. In kind it is physicochemical. An outline of the steps:
as §1

By Ki is commonly meant a measure of affinity in units of concentration, obtained from inhibition or displacement. A low value points to higher affinity.

Each structure is given as a SMILES string.

In the case of `COc1cc2c(cc1OC)CN(CCCCNC(=O)c1cc(Br)cc(OC)c1OC)CCC2`, the Ratio Ki in data set [1] was 6.58. Moreover, the Ki in data set [2] turned out to be 315 nM; in data set [3], 2070 nM.

For the compound `COc1cc2c(cc1OC)CN(CCCCNC(=O)c1cc(Br)cc(OC)c1OC)C2`, in data set [1], the Ratio Ki worked out at 1760. For the same compound, the results for the Ki in data set [2] and in data set [3] were 0.82 nM and 1440 nM, respectively.

Consider `COc1cc2c(cc1OC)N(CCCCNC(=O)c1cc(Br)cc(OC)c1OC)CCC2`, for which the remaining at 44 h in data set [4] came to 38%. The Ratio Ki in data set [1] is 0.77. In addition, the figures for the Ki in data set [2] and in data set [3] were 5820 nM and 4500 nM, respectively. Further, the remaining at 16 h in data set [5] worked out at 90%.

With `COc1cc2c(cc1OC)N(CCCCNC(=O)c1cc(Br)cc(OC)c1OC)CCCC2`, the Ki in data set [2] stood at 8960 nM; in data set [3] it was 2560 nM.

Turning to `COc1ccc(CCNCCCCNC(=O)c2cc(Br)cc(OC)c2OC)cc1OC`, in data set [1], the Ratio Ki is 0.2. The compound further yielded a Ki in data set [2] of 4620 nM.

For `COc1cc2c(cc1OC)CCN(CCCCNC(=O)c1cc(Br)cc(OC)c1OC)CC2`, the Ratio Ki in data set [1] stood at 8.5. Moreover, the Ki was found to be 734 nM in data set [2] and 5070 nM in data set [3].

Consider `COc1cc2c(cc1OC)N(CCCCNC(=O)c1cc(Br)cc(OC)c1OC)CC2`, for which, in data set [6], the Stability result is recorded as “Unstable”. Besides, the Ratio Ki in data set [1] turned out to be 0.47. The Ki in data set [2] is 9680 nM; in data set [3], 4520 nM. In data set [5], the remaining at 16 h was 86%.

`COc1ccc(CCN(C)CCCCNC(=O)c2cc(Br)cc(OC)c2OC)cc1OC` displayed an inhibition constant Ki in data set [2] of 2130 nM.

Turning to `COc1cc2c(cc1OC)CN(CCCCNC(=O)c1cc(Br)cc(OC)c1OC)CC2`, the Ki in data set [2] stood at 2.7 nM.

As for `COc1ccc(CCN2CCN(CCCc3ccccc3)CC2)cc1OC` [[11C]SA4503], in data set [2], the Ki was 89.5 nM.
